This is an account of results in ChEMBL document CHEMBL1124330, “2-O-alkyltyrosine derivatives of 1-deamino-arginine-vasopressin: highly specific and potent antidiuretic agonists” (J Med Chem, 1989).

The species entered for assay [1] is Rattus norvegicus. Description: In vitro anti-oxytocic activity on isolated estrogen treated rat uteri without Mg+2. The note with it: read-out: pA2 (converted). It is filed as functional. The method, boiled down: (§1)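 Uteri isolated from estrogen-treated female rats, suspended in medium containing either no Mg2+ or 0.5 mM Mg2+. Agonism estimated by the Holton method. Antagonistic pA2 values determined as described by Schild.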

The species named for assay [2] is Rattus norvegicus. Description: Anti vasopressor activity was determined. In kind it is functional, organism-based. The following applies: read-out: pA2 (converted). The method, boiled down: (§2)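 Vasopressor assay in urethane-anesthetized, phenoxybenzamine-treated rats, given by intravenous injection. Effective dose in nmol/kg is the antagonist dose that cuts the response to 2x units of agonist down to the response to 1x unit given before antagonist. USP posterior pituitary reference standard.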

For assay [3], the species on record is Rattus norvegicus. Description: In vitro anti-oxytocic activity on isolated estrogen treated rat uteri with 0.5 mM Mg+2. In kind it is functional. The note with it: read-out: pA2 (converted). The method, boiled down: as §1
The test system of assay [4] is Rattus norvegicus. Description: Dose that reduces the response seen with 2x units of agonist to equal the response seen with 1x unit of agonist administered before antagonist. In kind it is functional. The method, boiled down:
as §2

Assay [5] is filed under the species Rattus norvegicus. Description: Compound was tested for its antidiuretic activity. In kind it is functional, Urine.
Assay [6] is described as follows: Ratio of antidiuretic to vasopressor agonistic activity. In kind it is functional, Urine. Put shortly: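 Quotient of antidiuretic to vasopressor agonist potency. Each potency was measured by intravenous injection against the USP posterior pituitary standard: antidiuresis in ethanol-anesthetized, water-loaded rats, and pressor response in phenoxybenzamine-treated, urethane-anesthetized rats.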

For assay [7], the species on record is Rattus norvegicus. Description: Binding affinity was determined. It is filed as functional, organism-based. The following applies: read-out: pA2 (converted).
Assay [8] is filed under the species Rattus norvegicus. Description: In vitro anti-oxytocic activity on isolated estrogen treated rat uteri with Mg+2. It is filed as functional. The note with it: read-out: pA2 (converted). The method, boiled down:
as §1

The species entered for assay [9] is Rattus norvegicus. Description: In vitro anti-oxytocic activity on isolated estrogen treated rat uteri with 0.5 mM Mg+2; Agonist. It is filed as functional. Put shortly:
as §1

The species entered for assay [10] is Rattus norvegicus. Description: In vitro anti-oxytocic activity on isolated estrogen treated rat uteri without Mg+2; Agonist. In kind it is functional. Put shortly: as §1
Assay [11] is filed under the species Rattus norvegicus. Description: In vitro oxytocic activity on isolated estrogen treated rat uteri with 0.5 mM Mg+2.

Where a SMILES comes first, the peptide text is derived from it.

As to `COc1ccc(C[C@@H]2NC(=O)CCSSC[C@@H](C(=O)N3CCC[C@H]3C(=O)N[C@H](CCCN=C(N)N)C(=O)NCC(N)=O)NC(=O)[C@H](CC(N)=O)NC(=O)[C@H](CCC(N)=O)NC(=O)[C@H](Cc3ccccc3)NC2=O)cc1` [listing 1 of 2 here], the Kb was 11.7 nM in the assay filed under Rattus norvegicus [1], 107 nM in the assay listed under Rattus norvegicus [2] and 39.8 nM in the assay listed under Rattus norvegicus [3].

For the compound `COc1ccc(C[C@@H]2NC(=O)CCSSC[C@@H](C(=O)N3CCC[C@H]3C(=O)N[C@H](CCCN=C(N)N)C(=O)NCC(N)=O)NC(=O)[C@H](CC(N)=O)NC(=O)[C@H](CCC(N)=O)NC(=O)[C@H](Cc3ccccc3)NC2=O)cc1` [listing 2 of 2 here], the ED with Rattus norvegicus [4] worked out at 9.8 nM/kg. In the assay listed under Rattus norvegicus [5], this compound came in with an Activity of 236 units/mg.

On to `COc1ccc(C[C@@H]2NC(=O)CCSSC[C@@H](C(=O)N3CCC[C@H]3C(=O)N[C@@H](CCCN=C(N)N)C(=O)NCC(N)=O)NC(=O)[C@H](CC(N)=O)NC(=O)[C@H](CCC(N)=O)NC(=O)[C@H](Cc3ccccc3)NC2=O)cc1`, for which the Ratio in assay [6] was 202. The compound further had an Activity in the assay filed under Rattus norvegicus [5] of 830 units/mg.

For the compound `CCOc1ccc(C[C@@H]2NC(=O)CCSSC[C@@H](C(=O)N3CCC[C@H]3C(=O)N[C@H](CCCN=C(N)N)C(=O)NCC(N)=O)NC(=O)[C@H](CC(N)=O)NC(=O)[C@H](CCC(N)=O)NC(=O)[C@H](Cc3ccccc3)NC2=O)cc1` [listing 1 of 2 here], the Kb in the assay listed under Rattus norvegicus [7] was 129 nM; in the assay filed under Rattus norvegicus [1], 52.5 nM; in the assay filed under Rattus norvegicus [3], 89.1 nM.

Consider `CCOc1ccc(C[C@@H]2NC(=O)CCSSC[C@@H](C(=O)N3CCC[C@H]3C(=O)N[C@H](CCCN=C(N)N)C(=O)NCC(N)=O)NC(=O)[C@H](CC(N)=O)NC(=O)[C@H](CCC(N)=O)NC(=O)[C@H](Cc3ccccc3)NC2=O)cc1` [listing 2 of 2 here], for which, in the assay on Rattus norvegicus [4], the ED came to 8.8 nM/kg. In the assay listed under Rattus norvegicus [5], this compound showed an Activity of 30 units/mg.

As for `COc1ccc(C[C@@H]2NC(=O)CCSSC[C@@H](C(=O)N3CCC[C@H]3C(=O)N[C@H](CCCN=C(N)N)C(=O)NCC(N)=O)NC(=O)[C@H](CC(N)=O)NC(=O)[C@H](C(C)C)NC(=O)[C@H](Cc3ccccc3)NC2=O)cc1` [listing 1 of 2 here], the Kb is 97.7 nM in the assay listed under Rattus norvegicus [7], 17 nM in the assay filed under Rattus norvegicus [1], 9.55 nM in the assay filed under Rattus norvegicus [3] and 9.55 nM in the assay listed under Rattus norvegicus [8].

`COc1ccc(C[C@@H]2NC(=O)CCSSC[C@@H](C(=O)N3CCC[C@H]3C(=O)N[C@H](CCCN=C(N)N)C(=O)NCC(N)=O)NC(=O)[C@H](CC(N)=O)NC(=O)[C@H](C(C)C)NC(=O)[C@H](Cc3ccccc3)NC2=O)cc1` [listing 2 of 2 here] yielded an ED in the assay on Rattus norvegicus [4] of 8.4 nM/kg. Also, the Activity in the assay filed under Rattus norvegicus [5] was found to be 1740 units/mg.

As for `CCOc1ccc(C[C@@H]2NC(=O)CCSSC[C@@H](C(=O)N3CCC[C@H]3C(=O)N[C@@H](CCCN=C(N)N)C(=O)NCC(N)=O)NC(=O)[C@H](CC(N)=O)NC(=O)[C@H](CCC(N)=O)NC(=O)[C@H](Cc3ccccc3)NC2=O)cc1` [listing 1 of 2 here], the Kb in the assay listed under Rattus norvegicus [7] is 126 nM; in the assay listed under Rattus norvegicus [1], 42.7 nM; in the assay filed under Rattus norvegicus [3], 39.8 nM.

Turning to `CCOc1ccc(C[C@@H]2NC(=O)CCSSC[C@@H](C(=O)N3CCC[C@H]3C(=O)N[C@@H](CCCN=C(N)N)C(=O)NCC(N)=O)NC(=O)[C@H](CC(N)=O)NC(=O)[C@H](CCC(N)=O)NC(=O)[C@H](Cc3ccccc3)NC2=O)cc1` [listing 2 of 2 here], the ED with Rattus norvegicus [4] was 11 nM/kg. Moreover, the Activity in the assay listed under Rattus norvegicus [5] is 242 units/mg.

Consider `CCOc1ccc(C[C@@H]2NC(=O)CCSSC[C@@H](C(=O)N3CCC[C@H]3C(=O)N[C@H](CCCN=C(N)N)C(=O)NCC(N)=O)NC(=O)[C@H](CC(N)=O)NC(=O)[C@H](C(C)C)NC(=O)[C@H](Cc3ccccc3)NC2=O)cc1` [listing 1 of 2 here], for which the Kb in the assay listed under Rattus norvegicus [7] is 85.1 nM; in the assay listed under Rattus norvegicus [1], 28.2 nM; in the assay listed under Rattus norvegicus [3], 22.9 nM.

The compound `CCOc1ccc(C[C@@H]2NC(=O)CCSSC[C@@H](C(=O)N3CCC[C@H]3C(=O)N[C@H](CCCN=C(N)N)C(=O)NCC(N)=O)NC(=O)[C@H](CC(N)=O)NC(=O)[C@H](C(C)C)NC(=O)[C@H](Cc3ccccc3)NC2=O)cc1` [listing 2 of 2 here] yielded an ED with Rattus norvegicus [4] of 6.3 nM/kg. In the assay filed under Rattus norvegicus [5], this compound returned an Activity of 132 units/mg.

For the compound `CCOc1ccc(C[C@@H]2NC(=O)CCSSC[C@@H](C(=O)N3CCC[C@H]3C(=O)N[C@@H](CCCN=C(N)N)C(=O)NCC(N)=O)NC(=O)[C@H](CC(N)=O)NC(=O)[C@H](C(C)C)NC(=O)[C@H](Cc3ccccc3)NC2=O)cc1` [listing 1 of 2 here], the Kb is 28.8 nM in the assay listed under Rattus norvegicus [7], 12.6 nM in the assay listed under Rattus norvegicus [1] and 22.9 nM in the assay listed under Rattus norvegicus [3].

On to `CCOc1ccc(C[C@@H]2NC(=O)CCSSC[C@@H](C(=O)N3CCC[C@H]3C(=O)N[C@@H](CCCN=C(N)N)C(=O)NCC(N)=O)NC(=O)[C@H](CC(N)=O)NC(=O)[C@H](C(C)C)NC(=O)[C@H](Cc3ccccc3)NC2=O)cc1` [listing 2 of 2 here], for which the ED in the assay with Rattus norvegicus [4] stood at 1.9 nM/kg. Moreover, the Activity in the assay listed under Rattus norvegicus [5] stood at 187 units/mg.

With `COc1ccc(C[C@@H]2NC(=O)CCSSC[C@@H](C(=O)N3CCC[C@H]3C(=O)N[C@@H](CCCN=C(N)N)C(=O)NCC(N)=O)NC(=O)[C@H](CC(N)=O)NC(=O)[C@H](C(C)C)NC(=O)[C@H](Cc3ccccc3)NC2=O)cc1` [listing 1 of 2 here], the values for the Kb in the assay listed under Rattus norvegicus [7], in the assay listed under Rattus norvegicus [1] and in the assay filed under Rattus norvegicus [3] were 55 nM, 11.7 nM and 19.5 nM, respectively.

Regarding `COc1ccc(C[C@@H]2NC(=O)CCSSC[C@@H](C(=O)N3CCC[C@H]3C(=O)N[C@@H](CCCN=C(N)N)C(=O)NCC(N)=O)NC(=O)[C@H](CC(N)=O)NC(=O)[C@H](C(C)C)NC(=O)[C@H](Cc3ccccc3)NC2=O)cc1` [listing 2 of 2 here], the ED in the assay on Rattus norvegicus [4] stood at 3.7 nM/kg. The Activity in the assay listed under Rattus norvegicus [5] turned out to be 789 units/mg.

`CC(C)[C@@H]1NC(=O)[C@H](Cc2ccccc2)NC(=O)[C@H](Cc2ccc(O)cc2)NC(=O)CCSSC[C@@H](C(=O)N2CCC[C@H]2C(=O)N[C@@H](CCCN=C(N)N)C(=O)NCC(N)=O)NC(=O)[C@H](CC(N)=O)NC1=O` (HELM PEPTIDE1{[O=C(CCS[*:3])[*:2]].Y.F.V.N.C.P.R.G.[am]}$PEPTIDE1,PEPTIDE1,1:R3-6:R3$$$V2.0): the agonist potency in the assay listed under Rattus norvegicus [9] came to 26 units/mg; in the assay listed under Rattus norvegicus [10] it was 31 units/mg. In addition, the Ratio in assay [6] is 225. The Activity in the assay filed under Rattus norvegicus [5] was determined as 1150 units/mg.

Take `CC(C)[C@@H]1NC(=O)[C@H](Cc2ccccc2)NC(=O)[C@H](Cc2ccc(O)cc2)NC(=O)CCSSC[C@@H](C(=O)N2CCC[C@H]2C(=O)N[C@H](CCCNC(=N)N)C(=O)NCC(N)=O)NC(=O)[C@H](CC(N)=O)NC1=O` (HELM PEPTIDE1{[O=C(CCS[*:3])[*:2]].Y.F.V.N.C.P.[dR].G.[am]}$PEPTIDE1,PEPTIDE1,1:R3-6:R3$$$V2.0): the agonist potency came out at 3 units/mg in the assay filed under Rattus norvegicus [9] and 8 units/mg in the assay filed under Rattus norvegicus [10]. Further, the ED in the assay with Rattus norvegicus [4] was 7.2 nM/kg. The compound further had an Activity in the assay listed under Rattus norvegicus [5] of 1230 units/mg.

On to `N=C(N)NCCC[C@@H](NC(=O)[C@@H]1CCCN1C(=O)[C@@H]1CSSCCC(=O)N[C@@H](Cc2ccc(O)cc2)C(=O)N[C@@H](Cc2ccccc2)C(=O)N[C@@H](CCC(N)=O)C(=O)N[C@@H](CC(N)=O)C(=O)N1)C(=O)NCC(N)=O` (stereo in doubt; form 1) [DESMOPRESSIN], for which the Ratio in [6] is 5. For the same compound, the values for the agonist potency in the assay listed under Rattus norvegicus [11] and in the assay filed under Rattus norvegicus [10] were 167 units/mg and 54 units/mg, respectively. In the assay listed under Rattus norvegicus [5], the Activity came to 1740 units/mg.

For `N=C(N)NCCC[C@@H](NC(=O)[C@@H]1CCCN1C(=O)[C@@H]1CSSCCC(=O)N[C@@H](Cc2ccc(O)cc2)C(=O)N[C@@H](Cc2ccccc2)C(=O)N[C@@H](CCC(N)=O)C(=O)N[C@@H](CC(N)=O)C(=O)N1)C(=O)NCC(N)=O` (stereo in doubt; form 2) [DESMOPRESSIN], the agonist potency in the assay listed under Rattus norvegicus [9] stood at 2.9 units/mg; in the assay listed under Rattus norvegicus [10], 1.5 units/mg. Besides, the Ratio in assay [6] is 3037. Also, in the assay filed under Rattus norvegicus [5], the Activity came out at 1200 units/mg.
